Holding throughout (format): functional
Experiment [1] in a line: Antioxidant activity assessed as copper ion radical scavenging activity at 2 uM. An outline of the steps: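 Cu(II)-reducing test: compound in distilled water mixed 40:160 with 0.5 mM CuCl2 plus 0.75 mM neocuproine in 10 mM phosphate buffer, pH 7.4. Absorbance read at 454 nm for 1 h. Reduced Cu(I) concentration measured at 2 μM compound.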
A short description of experiment [2]: Antioxidant activity assessed as peroxyl radical scavenging activity at 1 to 2 uM by ORAC assay. An outline of the steps:
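ORAC peroxyl-radical assay at 1.0 and 2.0 μM. Fluorescein is the radical target and 20 mM AAPH the generator. Fluorescence recorded every 2 min after AAPH, relative to the initial reading. Net area under the decay curve versus blank, expressed as μM Trolox equivalents against freshly prepared Trolox standard.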

The nature of experiment [3]: Metal chelating activity of the compound at 1 to 2 uM. An outline of the steps:
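Chelation: compound mixed 1:1 with CuSO4, then calcein added. Fluorescence read at excitation 485 nm and emission 535 nm, compared with calcein-only control. Tested at 1 and 2 μM; mean ± S.D.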

Calls of active or inactive are those of the source. The rule behind the calls is not given here.

In the case of `COc1cc(/C=C/CO)cc(OC)c1O[C@@H]1O[C@H](CO)[C@@H](O)[C@H](O)[C@H]1O`, the result in experiment [1], in experiment [2] and in experiment [3] was inactive.
As for `CC1=CC(=O)CC(C)(C)[C@H]1/C=C/[C@@H](C)O[C@@H]1O[C@H](CO[C@@H]2O[C@@H](CO)[C@H](O)[C@H]2O)[C@@H](O)[C@H](O)[C@H]1O`, the outcome in experiment [1], in experiment [2] and in experiment [3] was inactive.
Consider `CC[C@H](CC[C@@H](C)[C@H]1CC[C@H]2[C@@H]3CC=C4C[C@@H](O[C@@H]5O[C@H](CO)[C@@H](O)[C@H](O)[C@H]5O)CC[C@]4(C)[C@H]3CC[C@]12C)C(C)C`, for which the outcome in experiment [1], in experiment [2] and in experiment [3] was inactive.
`O=c1cc(-c2ccc(O)cc2)oc2c([C@@H]3O[C@H](CO)[C@@H](O)[C@H](O)[C@H]3O[C@H]3OC[C@@](O)(CO)[C@@H]3O)c(O)cc(O)c12`: the result in experiment [1] and in experiment [3] was inactive.
`O=c1cc(-c2ccc(O)cc2)oc2cc(O)c([C@@H]3O[C@H](CO)[C@@H](O)[C@H](O)[C@H]3O)c(O)c12`: the outcome in experiment [1] and in experiment [3] was inactive.
In the case of `C[C@H](/C=C/[C@]1(O)C(C)(C)C[C@@H](O)C[C@]1(C)O)O[C@H]1O[C@@H](CO)[C@H](O)[C@@H](O)[C@@H]1O`, the result in experiment [1], in experiment [2] and in experiment [3] was inactive.
With `C[C@@H]1C[C@H](O)CC(C)(C)[C@@]1(O)CC[C@H](C)O[C@H]1O[C@@H](CO)[C@H](O)[C@@H](O)[C@@H]1O`, the result in experiment [1], in experiment [2] and in experiment [3] was inactive.
With `CC[C@H](CC[C@@H](C)[C@H]1CC[C@H]2[C@@H]3CC=C4C[C@@H](O)CC[C@]4(C)[C@H]3CC[C@]12C)C(C)C`, the result in experiment [1], in experiment [2] and in experiment [3] was inactive.
`O=c1cc(-c2ccc(O[C@@H]3O[C@H](CO)[C@@H](O)[C@H](O)[C@H]3O)cc2)oc2cc(O)c([C@@H]3O[C@H](CO)[C@@H](O)[C@H](O)[C@H]3O)c(O)c12`: the outcome in experiment [1] and in experiment [3] was inactive.
For the molecule `Oc1cc(O)c2c(c1)O[C@H](c1ccc(O)c(O)c1)[C@H](O)C2`, the outcome in experiment [1] and in experiment [2] was Active. In addition, in experiment [3], the result was inactive.
For `C[C@H](O)/C=C/[C@@]1(O)C(C)(C)C[C@H](O)C[C@@]1(C)O`, the result in experiment [1], in experiment [2] and in experiment [3] was inactive.
Consider `CCCCCCCCCCCCCCCCCC(=O)OC[C@H]1O[C@@H](O[C@H]2CC[C@@]3(C)C(=CC[C@H]4[C@@H]5CC[C@H]([C@H](C)CC[C@@H](CC)C(C)C)[C@@]5(C)CC[C@@H]43)C2)[C@H](O)[C@@H](O)[C@@H]1O`, for which the outcome in experiment [1], in experiment [2] and in experiment [3] was inactive.
`O=c1cc(-c2ccc(O)c(O)c2)oc2cc(O)c([C@@H]3O[C@H](CO)[C@@H](O)[C@H](O)[C@H]3O)c(O)c12`: the result in experiment [1] and in experiment [2] was Active. In experiment [3], the result was inactive.
With `Oc1cc(O)c2c(c1)O[C@H](c1ccc(O)c(O)c1)[C@@H](O)C2`, the result in experiment [1] and in experiment [2] was Active. Besides, the result in experiment [3] was inactive.

Values taken from ChEMBL document CHEMBL1641480, “Antioxidant activity of a new C-glycosylflavone from the leaves of Ficus microcarpa” (Bioorg Med Chem Lett, 2011).
